From ChEMBL document CHEMBL5678808, “Human target validation of phosphoinositide 3-kinase (PI3K)β: effects on platelets and insulin sensitivity, using AZD6482 a novel PI3Kβ inhibitor” (J Thromb Haemost, 2012)
Active and inactive are the calls of the source. The calls are words filed in the database; no cut-off is given here.

Tests used:
[1] = target: Phosphatidylinositol 4,5-bisphosphate 3-kinase catalytic subunit beta isoform (Homo sapiens, UniProt P42338); assay: Inhibition of recombinant human PI3Kbeta using PIP2 as substrate preincubated for 20 mins followed by substrate and ATP addition and measured after 20 mins by biotinylated-PIP3 based alphascreen assay
Phosphatidylinositol 4,5-bisphosphate 3-kinase catalytic subunit beta isoform, sequence (P42338 whole entry, canonical isoform): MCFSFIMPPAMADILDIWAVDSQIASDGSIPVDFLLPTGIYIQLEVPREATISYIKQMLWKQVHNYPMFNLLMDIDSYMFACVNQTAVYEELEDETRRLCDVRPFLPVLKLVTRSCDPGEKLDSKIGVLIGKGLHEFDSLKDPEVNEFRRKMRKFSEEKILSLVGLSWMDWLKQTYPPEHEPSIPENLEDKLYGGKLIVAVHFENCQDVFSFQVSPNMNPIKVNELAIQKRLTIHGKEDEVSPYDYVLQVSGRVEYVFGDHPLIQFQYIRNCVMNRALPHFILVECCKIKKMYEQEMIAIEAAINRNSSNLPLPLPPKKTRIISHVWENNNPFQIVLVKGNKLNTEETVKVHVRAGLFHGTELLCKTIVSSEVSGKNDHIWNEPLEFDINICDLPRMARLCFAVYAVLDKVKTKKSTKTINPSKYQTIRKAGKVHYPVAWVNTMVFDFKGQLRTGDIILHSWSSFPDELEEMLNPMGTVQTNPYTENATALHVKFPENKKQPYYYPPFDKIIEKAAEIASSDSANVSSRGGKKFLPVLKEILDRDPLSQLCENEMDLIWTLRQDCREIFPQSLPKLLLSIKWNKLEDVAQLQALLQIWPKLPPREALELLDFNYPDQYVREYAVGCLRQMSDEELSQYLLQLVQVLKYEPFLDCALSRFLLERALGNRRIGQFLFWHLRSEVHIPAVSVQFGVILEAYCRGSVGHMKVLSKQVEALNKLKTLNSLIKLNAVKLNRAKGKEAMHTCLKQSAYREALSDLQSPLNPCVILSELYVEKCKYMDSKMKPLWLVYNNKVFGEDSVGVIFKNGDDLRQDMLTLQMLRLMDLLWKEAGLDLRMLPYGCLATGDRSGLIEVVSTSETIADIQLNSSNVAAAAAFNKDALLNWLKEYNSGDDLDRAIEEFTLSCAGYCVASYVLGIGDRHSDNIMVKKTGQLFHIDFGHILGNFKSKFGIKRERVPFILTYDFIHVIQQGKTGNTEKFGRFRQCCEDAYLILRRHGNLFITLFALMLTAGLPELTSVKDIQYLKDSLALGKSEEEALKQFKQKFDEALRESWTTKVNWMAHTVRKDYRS

[2] = target: Phosphatidylinositol 4,5-bisphosphate 3-kinase catalytic subunit alpha isoform (Homo sapiens, UniProt P42336); assay: Inhibition of recombinant human PI3Kalpha using PIP2 as substrate preincubated for 20 mins followed by substrate and ATP addition and measured after 20 mins by biotinylated-PIP3 based alphascreen assay
Phosphatidylinositol 4,5-bisphosphate 3-kinase catalytic subunit alpha isoform, sequence (P42336 whole entry, canonical isoform): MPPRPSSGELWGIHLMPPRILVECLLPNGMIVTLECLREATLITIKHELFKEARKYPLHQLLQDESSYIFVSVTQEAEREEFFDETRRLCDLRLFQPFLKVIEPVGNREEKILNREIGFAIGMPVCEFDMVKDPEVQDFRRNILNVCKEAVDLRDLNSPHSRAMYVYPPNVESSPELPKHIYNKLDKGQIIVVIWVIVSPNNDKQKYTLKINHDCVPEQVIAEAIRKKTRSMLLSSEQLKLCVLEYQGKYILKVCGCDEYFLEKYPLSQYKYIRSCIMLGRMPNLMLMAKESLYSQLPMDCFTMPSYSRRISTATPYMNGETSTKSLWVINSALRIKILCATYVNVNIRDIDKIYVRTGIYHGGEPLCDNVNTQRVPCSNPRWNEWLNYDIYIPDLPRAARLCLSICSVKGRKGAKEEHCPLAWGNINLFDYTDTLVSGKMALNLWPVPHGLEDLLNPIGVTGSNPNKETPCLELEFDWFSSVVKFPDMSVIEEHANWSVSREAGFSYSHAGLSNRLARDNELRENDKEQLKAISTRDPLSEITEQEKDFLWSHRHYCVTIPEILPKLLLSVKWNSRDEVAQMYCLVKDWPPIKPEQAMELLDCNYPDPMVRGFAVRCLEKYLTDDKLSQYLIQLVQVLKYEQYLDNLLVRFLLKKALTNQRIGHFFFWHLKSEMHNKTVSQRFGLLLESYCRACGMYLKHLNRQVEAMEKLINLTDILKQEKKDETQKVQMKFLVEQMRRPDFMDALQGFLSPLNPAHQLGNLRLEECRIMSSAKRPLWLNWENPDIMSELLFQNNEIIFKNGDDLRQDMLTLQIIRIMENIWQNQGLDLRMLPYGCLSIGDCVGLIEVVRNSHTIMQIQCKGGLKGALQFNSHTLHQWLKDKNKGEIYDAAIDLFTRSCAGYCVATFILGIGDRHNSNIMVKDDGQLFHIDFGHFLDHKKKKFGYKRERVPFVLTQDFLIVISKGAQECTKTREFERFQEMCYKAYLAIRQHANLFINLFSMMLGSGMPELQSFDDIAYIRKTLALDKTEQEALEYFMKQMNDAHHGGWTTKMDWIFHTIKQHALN

[3] = tested on: Rattus norvegicus; assay: Effect on insulin resistance in iv dosed Sprague-Dawley rat assessed as plasma concentration required to show relative HOMA index of 3; type: functional, organism-based
[4] = organism: Homo sapiens; assay: Inhibition of PI3Kalpha/beta/gamma/delta in human platelet rich plasma assessed as reduction in ADP-induced platelet aggregation at 5 uM preincubated for 10 mins followed by ADP addition and measured after 5 mins by light transmission aggregometry; type: cell-free; conditions: time 15.0 min
Procedure, shortened: (§1)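 Venous blood from healthy human donors, citrate-anticoagulated; undiluted platelet-rich plasma tested in an in-house 96-well plate light transmission aggregometry assay. Agonist concentration-response curves run without and with inhibitor. Values are means, n = 4.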

[5] = organism: Homo sapiens; assay: Inhibition of PI3Kalpha/beta/gamma/delta in human platelet rich plasma assessed as reduction in collagen-induced platelet aggregation at 5 uM preincubated for 10 mins followed by collagen addition and measured after 10 mins by light transmission aggregometry; type: cell-free; conditions: time 20.0 min; procedure, shortened: as §1
[6] = organism: Homo sapiens; assay: Inhibition of PI3Kalpha/beta/gamma/delta in human platelet rich plasma assessed as reduction in TRAP-induced platelet aggregation at 5 uM preincubated for 10 mins followed by TRAP addition and measured after 5 mins by light transmission aggregometry; type: cell-free; conditions: time 15.0 min; procedure, shortened: as §1

SMILES	IC50 [1] [nM]	IC50 [2] [nM]	Cp [3] [µM]	inhibition [4]	inhibition [5]	inhibition [6]
Cc1cc(F)ccc1Oc1cccc2c(=O)cc(N3CCOCC3)[nH]c12	160	22800	> 40	–	–	–
CC(=O)Nc1nc(C)c(-c2cnc(Cl)c(NS(C)(=O)=O)c2)s1	110	10	0.3	–	–	–
COC[C@H]1OC(=O)c2coc3c2[C@@]1(C)C1=C(C3=O)[C@@H]2CCC(=O)[C@@]2(C)C[C@H]1OC(C)=O	–	–	–	Active	Active	Active
Cc1cc(C(C)Nc2ccccc2C(=O)O)c2nc(N3CCOCC3)cc(=O)n2c1 (stereo not given)	–	–	30	–	–	–
